Assay results pooled from the literature.
Protocols differ between the studies behind these lines.
malE: malE (Escherichia coli, UniProt P0AEX9)
IAPP: Islet amyloid polypeptide (IAPP, Homo sapiens, UniProt P10997)
AMY2: Pancreatic alpha-amylase (AMY2, Sus scrofa, UniProt P00690)

Structure (SMILES) | target | read-out | action | method | notes | endpoint | result
C[C@H]1O[C@H](O[C@H]2[C@H](O)[C@@H](O)[C@@H](O[C@H]3[C@H](O)[C@@H](O)C(O)O[C@@H]3CO)O[C@@H]2CO)[C@H](O)[C@@H](O)[C@@H]1N[C@H]1C=C(CO)[C@@H](O)[C@H](O)[C@H]1O (stereo partly drawn) | malE | binding |  | ITC |  | Kd | 0.36 µM
COc1ccc(-c2cc(=O)c3c(OC)c(OC)c(OC)c(OC)c3o2)cc1OC | IAPP | binding |  | ITC |  | Kd | 2.79 µM
Clc1ccccc1/C=N/N=C/c1ccccc1Cl | AMY2 | enzyme activity | inhibitor |  |  | IC50 | 478 µM
COc1ccc(-c2cc(=O)c3c(OC)c(OC)c(OC)cc3o2)cc1OC | IAPP | binding |  | ITC |  | Kd | 3.06 µM
CC(C)(C)OC(=O)N1CCN(Cc2ccn(Cc3ccc(Cl)cc3)c(=O)c2O)CC1 | Lysine-specific demethylase 4D (KDM4D, Homo sapiens, UniProt Q6B0I6) | enzyme activity | inhibitor |  |  | IC50 | 3.35 µM
CC(=O)Nc1ccc(Nc2nc(-c3sc(N)nc3C)cs2)cc1 | Lysyl oxidase homolog 2 (LOXL2, Homo sapiens, UniProt Q9Y4K0) | enzyme activity | inhibitor | fluorescence | with preincubation | IC50 | 0.95 µM
FC(F)(F)c1ccc(/C=N/N=C/c2ccc(C(F)(F)F)cc2)cc1 | AMY2 | enzyme activity | inhibitor |  |  | IC50 | 270 µM
CCCc1ccc(O)c(OC)c1 | OR8H1 (Homo sapiens, UniProt Q8NGG4) | cAMP | agonist | luciferase |  | EC50 | > 600 µM
OC[C@@H](O)[C@@H](O[C@H]1O[C@H](CO)[C@@H](O[C@H]2O[C@H](CO)[C@@H](O[C@H]3O[C@H](CO)[C@@H](O)[C@H](O)[C@H]3O)[C@H](O)[C@H]2O)[C@H](O)[C@H]1O)[C@H](O)[C@@H](O)CO | malE | binding |  | ITC |  | Kd | 4.44 µM
